According to ChEMBL document CHEMBL1125425, “Synthesis and muscarinic activities of quinuclidin-3-yltriazole and -tetrazole derivatives” (J Med Chem, 1992):

Legend:
[1] = molecular target: Muscarinic acetylcholine receptor (Rattus norvegicus) (UniProt P08482+P08483+P08485+P08911+P10980); experiment: Ratio of IC50(QNB) to IC50(OXO-M) was determined; format: protein assay
[2] = molecular target: Muscarinic acetylcholine receptor; experiment: Compound was tested in vitro for its binding affinity to muscarinic acetylcholine receptor from rat cortical homogenates using [3H]OXO-M as radioligand
How it was run: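 Hooded Lister rat cerebral cortex washed membranes in 50 mM Tris pH 7.7 plus 2 mM MgCl2; 2 nM [3H]oxotremorine-M; nonspecific binding with 10 μM oxotremorine; 37 °C for 30 min; filtration on filters presoaked in 0.05% polyethylenimine, scintillation counting. IC50 is the geometric mean of at least two separate experiments, seven concentrations each.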

[3] = molecular target: Muscarinic acetylcholine receptor; experiment: Compound was tested in vitro for its binding affinity to muscarinic acetylcholine receptor from rat cortical homogenates using [3H]QNB as radioligand
[4] = molecular target: Muscarinic acetylcholine receptor; experiment: In vitro inhibition of [3H]QNB binding to Muscarinic receptor from rat cortical homogenates
[5] = molecular target: Muscarinic acetylcholine receptor; experiment: In vitro inhibition of [3H]OXO-M binding to Muscarinic receptor from rat cortical homogenates

SMILES | Ratio [1] | IC50 [2] [µM] | IC50 [3] [µM] | IC50 [4] [µM] | IC50 [5] [µM]
c1ncn(C2CN3CCC2CC3)n1 (centres undefined) | 65 | 0.43 | 28 | – | –
C[N+](C)(C)CC#CCN1CCCC1=O.[I-] [OXOTREMORINE METHIODIDE] | 1820 | 0.013 | 23 | – | –
Cn1ncc(C2CN3CCC2CC3)n1 (centres undefined) | – | – | – | 4.5 | 0.048
c1nnn(C2CN3CCC2CC3)n1 (centres undefined) | – | – | – | 16 | 0.24
Cn1nnnc1C1CN2CCC1CC2 (centres undefined) | – | – | – | 60 | 6.5
Cc1cnn(C2CN3CCC2CC3)n1 (centres undefined) | – | – | – | 1.6 | 0.17
Cc1ncn(C2CN3CCC2CC3)n1 (centres undefined) | – | – | – | 4.5 | 0.075
c1nncn1C1CN2CCC1CC2 (centres undefined) | – | – | – | 165 | 40
Cn1nncc1C1CN2CCC1CC2 (centres undefined) | – | – | – | 29 | 0.93
Cn1cc(C2CN3CCC2CC3)nn1 (centres undefined) | – | – | – | 53 | 4.6
O=C1CCCN1CC#CCN1CCCC1 [OXOTREMORINE] | – | – | – | 3.3 | 0.017
c1nnnn1C1CN2CCC1CC2 (centres undefined) | 49 | 2.3 | 115 | – | –
Cn1cnc(C2CN3CCC2CC3)n1 (centres undefined) | – | – | – | 30 | 3.4
Cc1cnnn1C1CN2CCC1CC2 (centres undefined) | 4.9 | 6.7 | 33 | – | –
Cn1nnc(C2CN3CCC2CC3)n1 (centres undefined) | – | – | – | 5.1 | 0.14
Cc1cn(C2CN3CCC2CC3)nn1 (centres undefined) | – | – | – | 20 | 5
Cc1nnn(C2CN3CCC2CC3)n1 (centres undefined) | 92 | 0.03 | 2.8 | – | –
